Results reported in ChEMBL document CHEMBL1121696, “Antimicrobial 3-methyleneflavanones” (1981).
Converted amounts (≈) assume the structure as drawn.

Assays:
Bacillus subtilis = assay: Compound was tested for its antimicrobial activity against Bacillus subtilis (ATCC 6633); assay type: functional
Method in brief: (§1)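 Agar dilution MIC. Stocks and twofold serial dilutions in DMF or 50% aqueous DMF were mixed 1:100 into molten Eugon agar, giving final 100, 50, 25, 12.5, 6.2, 3.1 mcg/mL (further dilutions sometimes) and ≤1% DMF. Inocula came from 24 h Eugon agar slants at 32 °C, suspended at 10⁶ cells/mL and applied with a Steers replicator. MIC (lowest concentration inhibiting growth) was read after 24 h at 32 °C.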

[1] = tested on: Clostridium acetobutylicum; assay: Compound was tested for its antimicrobial activity against Clostridium acetobutylicum (ATCC 824); assay type: functional
Method in brief: (§2)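 Anaerobic bacteria were grown 72 h at 32 °C in fluid thioglycollate medium and used undiluted to inoculate, by Steers replicator, Eugon agar containing serial twofold compound dilutions made in DMF or 50% aqueous DMF (final 100 to 3.1 mcg/mL, ≤1% DMF). MIC was read after 72 h of anaerobic incubation (Gas-Pak jar) at 37 °C.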

Cutibacterium acnes = assay: Compound was tested for its antimicrobial activity against Propionibacterium acnes (ATCC 6919); assay type: functional; method in brief: as §2
[2] = Compound was tested for its antimicrobial activity against Sarcina subflava (ATCC 7468); assay type: functional; method in brief: as §1
Staphylococcus aureus [3] = assay: Compound was tested for its antimicrobial activity against Staphylococcus aureus (9-195); assay type: functional; method in brief: as §1
Enterococcus faecalis [4] = assay: Compound was tested for its antimicrobial activity against Streptococcus faecalis (ATCC 10541); assay type: functional; method in brief: as §1
[5] = tested on: Staphylococcus epidermidis; assay: Compound was tested for its antimicrobial activity against Staphylococcus epidermidis (ATCC 12228); assay type: functional; method in brief: as §1
Staphylococcus aureus [6] = assay: Compound was tested for its antimicrobial activity against Staphylococcus aureus (9-267); assay type: functional; method in brief: as §1
Staphylococcus aureus [7] = assay: Compound was tested for its antimicrobial activity against Staphylococcus aureus (ATCC 151); assay type: functional; method in brief: as §1
Staphylococcus aureus [8] = assay: Compound was tested for its antimicrobial activity against Staphylococcus aureus (ATCC 6538); assay type: functional; method in brief: as §1
Staphylococcus aureus [9] = assay: Compound was tested for its antimicrobial activity against Staphylococcus aureus (NRRL B2747); assay type: functional; method in brief: as §1
Enterococcus = assay: Compound was tested for its antimicrobial activity against Enterococcus (9-25)
Staphylococcus aureus [10] = assay: Antimicrobial activity against Staphylococcus aureus (ATCC 6538, NRRL B2747); assay type: functional; method in brief: as §1
Trichophyton benhamiae [11] = assay: Compound was tested for the antimicrobial activity against Trichophyton mentagrophytes (ATCC 4807); Range is <3.1-25; assay type: functional, Arthroderma benhamiae
Method in brief: (§3)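 Spores came from Eugon agar slants grown 1 week at 32 °C, suspended at 10⁶/mL in Eugon broth or saline, and applied by Steers replicator. The lowest inhibitory concentration was read after 48-72 h at 32 °C.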

Staphylococcus aureus [12] = assay: Antimicrobial activity against Staphylococcus aureus (ATCC 6538, NRRL B2747); Range is <3.1-6.2; assay type: functional; method in brief: as §1
Trichophyton benhamiae [13] = assay: Compound was tested for the antimicrobial activity against Trichophyton mentagrophytes (ATCC 4807); Range is 6.1-12.5; assay type: functional, Arthroderma benhamiae; method in brief: as §3
Enterococcus faecalis [14] = assay: Compound was tested for the antimicrobial activity against Streptococcus faecalis (ATCC 10541); Range is 25-50; assay type: functional; method in brief: as §1
Trichophyton benhamiae [15] = assay: Compound was tested for the antimicrobial activity against Trichophyton mentagrophytes (ATCC 4807); Range is 6.2-25; assay type: functional, Arthroderma benhamiae; method in brief: as §3
Aspergillus niger = assay: Antimicrobial activity against Aspergillus niger (ATCC 16404); assay type: functional; method in brief: as §3
Trichophyton benhamiae [16] = assay: Compound was tested for the antimicrobial activity against Trichophyton mentagrophytes (ATCC 4807); Range is 6.2-12.5; assay type: functional, Arthroderma benhamiae; method in brief: as §3
Candida albicans [17] = assay: Compound was tested for the antimicrobial activity against Candida albicans (ATCC 10231, NRRL Y-477); Range is 50 to >100; assay type: functional; method in brief: as §1
Trichophyton benhamiae [18] = assay: Compound was tested for the antimicrobial activity against Trichophyton mentagrophytes (ATCC 4807); Range is 12.5-25; assay type: functional, Arthroderma benhamiae; method in brief: as §3
Candida albicans [19] = assay: Antimicrobial activity against Candida albicans (ATCC 10231, NRRL Y-477); assay type: functional; method in brief: as §1
Enterococcus faecalis [20] = assay: Antimicrobial activity against Streptococcus faecalis (ATCC 10541); assay type: functional; method in brief: as §1
Trichophyton benhamiae [21] = assay: Antimicrobial activity against Trichophyton mentagrophytes (ATCC 4807); assay type: functional, Arthroderma benhamiae; method in brief: as §3
Trichophyton benhamiae [22] = assay: Compound was tested for the antimicrobial activity against Trichophyton mentagrophytes (ATCC 4807); Range is <3.1-12.5; assay type: functional, Arthroderma benhamiae; method in brief: as §3
Candida albicans [23] = assay: Compound was tested for the antimicrobial activity against Candida albicans (ATCC 10231, NRRL Y-477); Range is 12.5-100; assay type: functional; method in brief: as §1
Staphylococcus aureus [24] = assay: Compound was tested for the antimicrobial activity against Staphylococcus aureus (ATCC 6538, NRRL B2747); Range is 6.2-12.5; assay type: functional; method in brief: as §1
Candida albicans [25] = assay: Compound was tested for the antimicrobial activity against Candida albicans (ATCC 10231, NRRL Y-477); Range is 25-50; assay type: functional; method in brief: as §1
Trichophyton benhamiae [26] = assay: Compound was tested for the antimicrobial activity against Trichophyton mentagrophytes (ATCC 4807); Range is 50 to >100; assay type: functional, Arthroderma benhamiae; method in brief: as §3
Staphylococcus aureus [27] = assay: Compound was tested for the antimicrobial activity against Staphylococcus aureus (ATCC 6538, NRRL B2747); Range is 50-100; assay type: functional; method in brief: as §1
Trichophyton benhamiae [28] = assay: Compound was tested for the antimicrobial activity against Trichophyton mentagrophytes (ATCC 4807); Range is 12.5-50; assay type: functional, Arthroderma benhamiae; method in brief: as §3
Candida albicans [29] = assay: Compound was tested for the antimicrobial activity against Candida albicans (ATCC 10231, NRRL Y-477); Range is 100 to >100; assay type: functional; method in brief: as §1

Oc1c(Cl)cc(Cl)c(Cl)c1Cc1c(O)c(Cl)cc(Cl)c1Cl [HEXACHLOROPHENE]
MIC (Bacillus subtilis): 0.125 µg/mL (≈ 0.307 µM) | MIC [1]: 0.06 µg/mL (≈ 0.147 µM) | MIC (Cutibacterium acnes): 0.06 µg/mL (≈ 0.147 µM) | MIC [2]: 0.06 µg/mL (≈ 0.147 µM) | MIC (Staphylococcus aureus [3]): 1 µg/mL (≈ 2.46 µM) | MIC (Enterococcus faecalis [4]): 0.125 µg/mL (≈ 0.307 µM) | MIC [5]: 0.5 µg/mL (≈ 1.23 µM) | MIC (Staphylococcus aureus [6]): 1 µg/mL (≈ 2.46 µM) | MIC (Staphylococcus aureus [7]): 0.5 µg/mL (≈ 1.23 µM) | MIC (Staphylococcus aureus [8]): 0.5 µg/mL (≈ 1.23 µM) | MIC (Staphylococcus aureus [9]): 0.5 µg/mL (≈ 1.23 µM) | MIC (Enterococcus): 1 µg/mL (≈ 2.46 µM)

C=C1C(=O)c2ccccc2OC1c1ccc(Cl)cc1 (configuration not stated)
MIC (Staphylococcus aureus [10]): < 3.1 µg/mL | MIC (Trichophyton benhamiae [11]): < 3.1 µg/mL

C=C1C(=O)c2ccccc2OC1c1ccc(Br)cc1 (configuration not stated)
MIC (Staphylococcus aureus [12]): < 3.1 µg/mL | MIC (Trichophyton benhamiae [13]): 6.1 µg/mL (≈ 19.4 µM)

C=C1C(=O)c2ccccc2OC1c1ccc(Cl)cc1Cl (configuration not stated)
MIC (Enterococcus faecalis [14]): 25 µg/mL (≈ 81.9 µM) | MIC (Trichophyton benhamiae [15]): 6.2 µg/mL (≈ 20.3 µM)

C=C1C(=O)c2ccccc2OC1c1ccc(C#N)cc1 (configuration not stated)
MIC (Trichophyton benhamiae [15]): 6.2 µg/mL (≈ 23.7 µM)

C=C1C(=O)c2ccccc2OC1c1ccccc1 (configuration not stated)
MIC (Aspergillus niger): 100 µg/mL (≈ 423 µM) | MIC (Trichophyton benhamiae [16]): 6.2 µg/mL (≈ 26.2 µM)

C=C1C(=O)c2ccccc2OC1c1ccc(C(C)(C)C)cc1 (configuration not stated)
MIC (Candida albicans [17]): > 50 µg/mL | MIC (Enterococcus faecalis [14]): 25 µg/mL (≈ 85.5 µM) | MIC (Staphylococcus aureus [12]): < 3.1 µg/mL | MIC (Trichophyton benhamiae [18]): 12.5 µg/mL (≈ 42.8 µM)

O=C1/C(=C/Cl)C(c2ccccc2)Oc2ccccc21 (configuration not stated)
MIC (Aspergillus niger): > 100 µg/mL | MIC (Candida albicans [19]): > 100 µg/mL | MIC (Enterococcus faecalis [20]): > 100 µg/mL | MIC (Staphylococcus aureus [10]): > 100 µg/mL | MIC (Trichophyton benhamiae [21]): > 100 µg/mL

CN(C)CC1(C)C(=O)c2ccccc2OC1c1ccccc1 (configuration not stated)
MIC (Aspergillus niger): > 50 µg/mL | MIC (Candida albicans [19]): > 50 µg/mL | MIC (Enterococcus faecalis [20]): > 50 µg/mL | MIC (Staphylococcus aureus [10]): > 50 µg/mL | MIC (Trichophyton benhamiae [21]): > 50 µg/mL

C=C1C(=O)c2ccccc2OC1c1cccc(Cl)c1 (configuration not stated)
MIC (Staphylococcus aureus [12]): < 3.1 µg/mL | MIC (Trichophyton benhamiae [22]): < 3.1 µg/mL

CN(C)CC1C(=O)c2ccccc2OC1c1ccccc1 (configuration not stated)
MIC (Candida albicans [23]): 12.5 µg/mL (≈ 44.4 µM) | MIC (Staphylococcus aureus [24]): 6.2 µg/mL (≈ 22 µM) | MIC (Trichophyton benhamiae [22]): < 3.1 µg/mL

CN(C)/C=C1\C(=O)c2ccccc2OC1c1ccccc1 (configuration not stated)
MIC (Aspergillus niger): > 100 µg/mL | MIC (Candida albicans [19]): > 100 µg/mL | MIC (Enterococcus faecalis [20]): > 100 µg/mL | MIC (Staphylococcus aureus [10]): > 100 µg/mL | MIC (Trichophyton benhamiae [21]): 100 µg/mL (≈ 358 µM)

C=C1COc2ccccc2C1=O
MIC (Aspergillus niger): 100 µg/mL (≈ 624 µM) | MIC (Candida albicans [25]): 25 µg/mL (≈ 156 µM) | MIC (Enterococcus faecalis [20]): 100 µg/mL (≈ 624 µM) | MIC (Staphylococcus aureus [10]): 50 µg/mL (≈ 312 µM) | MIC (Trichophyton benhamiae [16]): 6.2 µg/mL (≈ 38.7 µM)

C=C1C(=O)c2ccccc2SC1c1ccccc1 (configuration not stated)
MIC (Aspergillus niger): > 100 µg/mL | MIC (Candida albicans [19]): > 100 µg/mL | MIC (Enterococcus faecalis [20]): > 100 µg/mL | MIC (Trichophyton benhamiae [26]): > 50 µg/mL | MIC (Staphylococcus aureus [27]): 50 µg/mL (≈ 198 µM)

C=C1C(=O)c2cc(Br)ccc2OC1c1ccc(Br)cc1 (configuration not stated)
MIC (Trichophyton benhamiae [28]): 12.5 µg/mL (≈ 31.7 µM) | MIC (Candida albicans [29]): > 100 µg/mL
